Screening results (PubChem)
A selection: hits, their analogues and other compounds. The true share with any hit is near 4.1%.
KCNK3 inh – human KCNK3 channel inhibition, primary screen; CHO-KCNK3 thallium flux, FluxOR fluorescence; hits give low values; B-score at 10 µM; hit rate 0.84% among 340,000; AID 602410; O14649;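 active means B-score under library mean minus 4 SD, starting fluorescence ratio at most library mean plus 5 SD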;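 further: more negative B-score means stronger inhibition of thallium flux through KCNK3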
Target sequence (O14649 whole entry, looked up): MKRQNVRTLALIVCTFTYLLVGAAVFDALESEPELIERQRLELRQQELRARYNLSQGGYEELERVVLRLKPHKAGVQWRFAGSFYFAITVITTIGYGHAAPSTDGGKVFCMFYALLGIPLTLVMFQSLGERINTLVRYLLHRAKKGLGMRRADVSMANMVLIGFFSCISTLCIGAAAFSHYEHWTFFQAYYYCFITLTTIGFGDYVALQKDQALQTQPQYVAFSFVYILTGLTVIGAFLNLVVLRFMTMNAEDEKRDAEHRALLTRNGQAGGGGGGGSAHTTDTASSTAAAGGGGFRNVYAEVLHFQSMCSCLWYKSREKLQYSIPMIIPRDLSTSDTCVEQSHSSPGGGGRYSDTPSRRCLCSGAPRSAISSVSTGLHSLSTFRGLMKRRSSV
Cl transport mod – modulators of human KCC2 chloride dependent transport; Q9H2X9; KCC2 cells, thallium flux FluoZin-2 fluorescence; B-score of Tl+ flux slope (higher = more flux/activation; lower = inhibition) at 10 µM; hit rate 2.2% among 190,000; AID 1456;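 active means thallium flux slope and its plate-corrected score both differing from the plate sample mean at a set confidence after two filtering rounds, in either direction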;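 further: slope of fluorescence scaled to starting intensity during 10 to 20 s after thallium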
KCNQ1 pot – potentiates or activates the human KCNQ1 potassium channel. P51787. CHO-K1 KCNQ1, thallium flux FluxOR fluorescence; hits give high values. B-score at 10 µM. hit rate 0.35% among 310,000. AID 2648;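 active means fluorescence ratio B-score, a plate-corrected score, at least three library SD, with initial intensity B-score within 5 SD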
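System: Stable KCNQ1 CHO-K1 line | Incubation: 90 min dye loading and 20 min compound exposure, both at room temperature | Measure: Ratio B score | Medium: Assay buffer for compound exposure, DMSO matched across wells | Compound dosing: Single-concentration screen | Probe or stimulus: K+/Tl+ depolarizing stimulus | Measured by: Kinetic FluxOR fluorescence, 10 s baseline plus 110 s post-stimulus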
KCNK9 block – blocks the human KCNK9 two-pore domain potassium channel; Q9NPC2; HEK293 KCNK9, FluxOR thallium flux fluorescence; hits give low values; B-score at 10 µM; hit rate 1.2% among 310,000;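 active means ratio B-score over 3 SD below the library mean, with starting fluorescence within 5 SD of its mean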;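 further: negative B-score means less thallium flux so channel inhibition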
Target sequence (Q9NPC2 whole entry, looked up, the tested form may be a part): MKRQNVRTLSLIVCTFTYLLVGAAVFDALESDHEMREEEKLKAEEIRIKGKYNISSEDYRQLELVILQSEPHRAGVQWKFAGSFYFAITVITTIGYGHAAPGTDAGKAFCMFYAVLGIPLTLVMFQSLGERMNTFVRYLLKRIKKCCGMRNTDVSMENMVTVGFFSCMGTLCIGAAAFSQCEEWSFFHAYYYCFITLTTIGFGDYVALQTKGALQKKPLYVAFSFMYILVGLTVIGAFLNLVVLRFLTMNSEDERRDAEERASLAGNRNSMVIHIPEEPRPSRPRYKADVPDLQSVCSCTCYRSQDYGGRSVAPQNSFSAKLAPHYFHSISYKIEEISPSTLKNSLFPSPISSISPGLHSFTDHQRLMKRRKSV
KCNQ1 inh – inhibitors of human KCNQ1 potassium channel | B-score at 10 µM | CHO-K1 KCNQ1, FluxOR thallium flux fluorescence; hits give high values | P51787 | AID 2642 | hit rate 1.3% among 310,000;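 active means compounds whose thallium flux B-score, printed positive for inhibition, exceeds three library SD while starting fluorescence stays within three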;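 further: channel opened by potassium depolarization with thallium stimulus after 20 min compound exposure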
hERG protect – hERG (human) protection from proarrhythmic block. CHO-hERG, FluxOR thallium flux, dofetilide IC70 present. activation (rescue from dofetilide block), less the hit threshold, % at 10 µM. hit rate 0.51% among 310,000. Q12809;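 active means activation above the mean of controls blocked by dofetilide plus 5 SD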;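 further: thallium influx through hERG after potassium depolarization seen as dye fluorescence rise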
KCC2 secondary – confirmation of human KCC2 transport modulators; shares compounds with Cl transport mod; HEK293-KCC2, thallium flux, FluoZin2 fluorescence; hits give high values; normalised thallium flux (F/F0 slope) at 10 µM; hit rate 15% among 3,700;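 active means thallium flux slope above the same plate's solvent-only control mean plus 3 SD; inconclusive means the two replicate wells disagree; inactive means no significant difference from solvent-only control wells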
KCC2 bumet counter – thallium flux despite bumetanide block in KCC2 cells, secondary assay 3; shares compounds with Cl transport mod; HEK293-KCC2 + bumetanide/ouabain, thallium flux FluoZin2; hits give high values; normalized thallium flux at 10 µM; hit rate 49% among 3,700;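 active means thallium entry rate above the same plate's blocked-transporter control wells by more than 3 SD; inconclusive means the two repeat wells disagree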;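 further: raw slope of fluorescence over initial fluorescence between 10 and 20 s after thallium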
KCC2 secondary2 – KCC2 (human) modulation, second secondary assay; shares compounds with Cl transport mod; HEK293-KCC2, thallium flux FluoZin2 fluorescence; actives lie on both sides; F/F0 rise rate, 10–20 s post-thallium; normalized thallium flux at 10 µM; hit rate 23% among 3,700; AID 1715;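 active means thallium flux slope more than 3 SD above or below the plate's solvent-only control mean, mostly below; inconclusive means the two repeat wells disagreed; inactive means no significant shift from solvent-only controls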;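 further: raw slope with 0.1% DMSO as baseline and bumetanide as block control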
HEK counter1 – counter-screen for KCC2 modulators: effect in parental HEK293 cells | hit rate 46% among 3,700 | shares compounds with Cl transport mod | thallium flux rate (normalised fluorescence) at 10 µM | thallium flux FluoZin2, ouabain; baseline-ratio fluorescence slope, 10–20 s after thallium;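 active means thallium flux rate significantly above the same plate's solvent-only control wells, beyond their mean plus 3 SD; inconclusive means the two replicate wells gave conflicting results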
KCC2 ouabain – modulates human KCC2 on retest with ouabain | shares compounds with Cl transport mod | HEK293-KCC2, thallium flux FluoZin2 fluorescence; bidirectional: low = inhibitor, high = activator | raw Tl+ flux slope (below DMSO = inhibition, above = activation) at 10 µM | hit rate 48% among 3,700 | AID 1717;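 active means thallium flux slope beyond 3 SD from same-plate DMSO control mean in most replicates, usually higher, sometimes lower; inconclusive means repeat tests gave conflicting results; inactive means no significant difference from controls in most replicates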;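 further: slope of initial-normalized fluorescence between seconds 10 and 20 after thallium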
HEK counter2 – parental HEK flux effect, counter-screen 2. thallium flux slope at 10 µM. hit rate 33% among 3,700. HEK293 parental, thallium flux FluoZin-2 fluorescence slope. shares compounds with Cl transport mod. AID 1718;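 active means thallium flux slope above the same plate's solvent-control mean plus 3 SD in both duplicate wells; inconclusive means duplicate wells that disagreed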;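 further: run without ouabain in cells lacking the KCC2 cotransporter; slope of fluorescence scaled to its starting value between 10 and 20 s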
* = called active by the depositor; i = inactive; ? = inconclusive; nt = no result shown.

SMILES	KCNK3 inh	Cl transport mod	KCNQ1 pot	KCNK9 block	KCNQ1 inh	hERG protect	KCC2 secondary	KCC2 bumet counter	KCC2 secondary2	HEK counter1	KCC2 ouabain	HEK counter2
O=C(CSc1nnnn1Cc1ccccc1)Nc1ccc2c(c1)OCO2	i	-1.2	i	i	i	-9	nt	nt	nt	nt	nt	nt
COc1ccc(-c2noc(CNC(=O)c3ccoc3C)n2)cc1OC	i	nt	i	i	i	-11	nt	nt	nt	nt	nt	nt
COc1cccc(OCC(=O)NNC(=S)Nc2ccc(Cl)cc2Cl)c1	i	5.5*	i	i	i	-7	0.0074	0.015*	0.028	0.014*	?	0.014*
O=C(NC(=S)Nc1nc(-c2ccc(Br)cc2)cs1)c1ccco1	i	5.5*	i	i	i	6.3*	0.0063	0.0078*	0.029	0.011*	0.021	0.011*
C[C@H](NC(=O)c1nc[nH]c1C(=O)N[C@@H](CCCCNC(=O)OC(C)(C)C)C(=O)OC(C)(C)C)C(=O)OCc1ccccc1	i	nt	i	i	i	-12	nt	nt	nt	nt	nt	nt
COc1ccccc1NC(=O)COc1cccc2c1CCNC2=O	i	nt	i	i	i	-12	nt	nt	nt	nt	nt	nt
CCC1CCCCN1S(=O)(=O)c1ccc(C(=O)Nc2nnc(-c3cccs3)o2)cc1 (configuration not stated)	i	15*	nt	nt	nt	nt	0.014*	0.054*	0.029	0.024*	0.045*	0.012*
COc1ccc(C(C)=O)cc1COC(=O)CNC(=O)c1ccc(F)cc1	i	0.19	i	i	i	-4	nt	nt	nt	nt	nt	nt
O=P(O)(CCc1ccccc1)CN1CCCCC1	i	-0.54	i	i	i	1	nt	nt	nt	nt	nt	nt
COc1ccc(CCNC(=O)CSc2nnc(NC(C)=O)s2)cc1OC	i	0.37	i	i	i	0	nt	nt	nt	nt	nt	nt
S=c1[nH]nc(CNc2cccc(Cl)c2)o1	i	-5.2*	i	i	i	-9	0.0069	?	0.025*	0.0077	0.014*	0.01
Cc1cccc(NC(=S)N=Nc2c(O)n(C)c3ccc(S(=O)(=O)N4CCOCC4)cc23)c1	i	11*	i	i	i	1	?	0.055*	0.031	0.019*	0.026	?
COc1cc2sc(-c3ccc(S(C)(=O)=O)cc3)c(-c3ccc4c(c3)OCO4)c2cc1OC	i	nt	nt	nt	nt	nt	nt	nt	nt	nt	nt	nt
COc1ccc(C2=NS(=O)(=O)N(C)C(C(=O)Nc3ccc(C)cc3)=C2)cc1	i	nt	i	i	i	-9	nt	nt	nt	nt	nt	nt
CCCc1cc(-c2n[nH]c(=S)n2-c2cccc(C)c2)cs1	i	106*	i	i	i	-10	0.022*	0.2*	0.04	0.058*	0.062*	0.017*
CC(/C=C1\SC(=S)N(CC(=O)O)C1=O)=C\c1ccccc1	i	-2.1	i	i	i	-5	nt	nt	nt	nt	nt	nt
CCCCN(C(=O)Cc1ccc2c(c1)OCCO2)c1c(N)n(CC(C)C)c(=O)[nH]c1=O	i	nt	nt	nt	nt	nt	nt	nt	nt	nt	nt	nt
N#C/C(=C(/O)c1cccc(F)c1)c1nc2ccccc2s1	i	-3*	i	i	i	-19	0.0089	0.006	?	0.0077	0.016*	0.011
S=c1[nH]nc(-c2ccccn2)n1/N=C/c1ccc(-c2ccccc2Cl)o1	i	132*	i	i	i	-8	0.12*	0.14*	0.031	0.13*	0.15*	0.013*
FC(F)(F)c1cc(C(F)(F)F)c2ccc(N3CCN(c4ccc(Cl)cc4)CC3)nc2n1	i	-0.31	i	i	i	-13	nt	nt	nt	nt	nt	nt
O=C(NNC(=S)Nc1ccc(Cl)cc1)c1ccccc1OC(F)F	i	5.2*	i	i	8*	-11	0.0071	0.023*	0.033	0.02*	0.029*	0.013*
O=C(NCCC1CCCCN1S(=O)(=O)c1ccccc1)C(=O)NCc1ccc(F)cc1 (configuration not stated)	i	nt	i	i	i	-8	nt	nt	nt	nt	nt	nt
O=C(CSc1ncnc2c(-c3ccc(Cl)cc3)nsc12)c1ccccc1	i	nt	i	i	i	4	0.014*	0.028*	0.029	0.018*	?	0.01*
CCOC(=O)c1cnc2ccc(OCC)cc2c1NCc1ccccc1OC	i	0.23	i	i	i	-5	nt	nt	nt	nt	nt	nt
CC(/C=C/c1ccccc1F)=N\NC(=O)c1cccc(F)c1	i	nt	i	i	i	-18	0.0058	0.046*	0.042*	0.026*	0.041*	0.028*
SMILES	KCNK3 inh	Cl transport mod	KCNQ1 pot	KCNK9 block	KCNQ1 inh	hERG protect	KCC2 secondary	KCC2 bumet counter	KCC2 secondary2	HEK counter1	KCC2 ouabain	HEK counter2
O=[N+]([O-])c1ccc(NC(=S)NCCc2ccc(F)cc2)cc1	i	-6.1*	i	i	6*	-49	0.0069	0.0038	0.021*	0.0052*	0.01*	0.008*
CC1=C(C(=O)OCCOc2ccccc2)C(c2ccsc2)NC(=O)N1C (configuration not stated)	i	-6.6*	i	i	i	-5	0.0084	0.006	0.03*	0.0038	0.016*	0.011
CC(C)Cn1nnc2c(=O)oc3ccccc3c21	i	nt	i	i	i	-10	0.0088	0.0049	0.027*	0.0052*	0.012*	0.0084*
Cc1csc(=O)n1CCC(=O)OCC(=O)Nc1cccc(C#N)c1	i	nt	i	i	i	-13	nt	nt	nt	nt	nt	nt
COc1ccc(-c2csc(NC(=S)NC(=O)c3cccs3)n2)cc1OC	i	31*	11*	-7.9*	i	0	0.01*	0.046*	0.056*	0.044*	0.048*	0.044*
Cc1ccc(-n2cc(CN3CCC(CO)(Cc4cccc(C(F)(F)F)c4)CC3)cn2)cc1	i	0.48	i	i	i	-23	nt	nt	nt	nt	nt	nt
O=c1oc(-c2ccc(F)cc2)nc2ccsc12	i	nt	i	i	i	-9	0.0061	0.005	0.032	?	0.017*	0.01
